Laboratory results reported in ChEMBL document CHEMBL5058577, “EUbOPEN Chemogenomics Library 2 (Multiplex)” (2022).

Tested on: U2OS
Experiment: Multiplex assay against U2OS
Format: toxicity, cell-based
Details: human
In short: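 Live cells carried four stains from seeding: Hoechst33342, BioTracker Green Microtubule Cytoskeleton Dye, MitoTracker Red and Annexin V Alexa Fluor 680. They were imaged on a CQ1 microscope at 37°C and 5% CO2 after compound addition. Using CellPathfinder machine-learning gating, cells were split into Hoechst high-intensity objects or normal cells, normal cells into healthy, pyknosed or fragmented nuclei, and pyknosed cells into mitotic or apoptotic; tubulin, mitochondrial-mass and membrane-permeability phenotypes are per cents of healthy-nucleus cells.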

[1] = 12 h, 1 µM, compound concentration 1 uM, replicate 1
[2] = 12 h, 1 µM, compound concentration 1 uM, replicate 2
[3] = 12 h, 10 µM, compound concentration 10 uM, replicate 1
[4] = 12 h, 10 µM, compound concentration 10 uM, replicate 2
[5] = 24 h, 1 µM, compound concentration 1 uM, replicate 1
[6] = 24 h, 1 µM, compound concentration 1 uM, replicate 2
[7] = 24 h, 10 µM, compound concentration 10 uM, replicate 1
[8] = 24 h, 10 µM, compound concentration 10 uM, replicate 2
[9] = 48 h, 1 µM, compound concentration 1 uM, replicate 1
[10] = 48 h, 1 µM, compound concentration 1 uM, replicate 2
[11] = 48 h, 10 µM, compound concentration 10 uM, replicate 1
[12] = 48 h, 10 µM, compound concentration 10 uM, replicate 2

## O=C(NCCNCC(O)COc1ccc(O)cc1)N1CCOCC1.O=C(NCCNCC(O)COc1ccc(O)cc1)N1CCOCC1.O=C(O)/C=C/C(=O)O (stereo unspecified) [XAMOTEROL FUMARATE]
[1]
  Population Apoptotic (%): 71%
  Population Fragmented Nuclei (%): 27%
  Population Healthy Nuclei (%): 66%
  Population Hoechst High Intensity Objects (%): 2%
  Population Membrane Permeable-Phenotype (%): 6%
  Population Mitochondria Different-Phenotype (%): 1%
  Population Mitotic Cells (%): 28%
  Population Normal (%): 97%
  Population Pyknosed Nuclei (%): 5%
  Population Tubulin-Different-Phenotype (%): 2%
  Total Cell Count: 265
[2]
  Population Apoptotic (%): 83%
  Population Fragmented Nuclei (%): 19%
  Population Healthy Nuclei (%): 68%
  Population Hoechst High Intensity Objects (%): 3%
  Population Membrane Permeable-Phenotype (%): 13%
  Population Mitotic Cells (%): 16%
  Population Normal (%): 96%
  Population Pyknosed Nuclei (%): 11%
  Population Tubulin-Different-Phenotype (%): 5%
  Total Cell Count: 110
[3]
  Population Apoptotic (%): 92%
  Population Fragmented Nuclei (%): 28%
  Population Healthy Nuclei (%): 60%
  Population Hoechst High Intensity Objects (%): 0%
  Population Membrane Permeable-Phenotype (%): 6%
  Population Mitochondria Different-Phenotype (%): 2%
  Population Mitotic Cells (%): 7%
  Population Normal (%): 99%
  Population Pyknosed Nuclei (%): 11%
  Population Tubulin-Different-Phenotype (%): 4%
  Total Cell Count: 239
[4]
  Population Apoptotic (%): 100%
  Population Fragmented Nuclei (%): 15%
  Population Healthy Nuclei (%): 73%
  Population Hoechst High Intensity Objects (%): 4%
  Population Membrane Permeable-Phenotype (%): 4%
  Population Mitochondria Different-Phenotype (%): 3%
  Population Mitotic Cells (%): 0%
  Population Normal (%): 95%
  Population Tubulin-Different-Phenotype (%): 7%
  Total Cell Count: 118
[5]
  Population Apoptotic (%): 85%
  Population Fragmented Nuclei (%): 24%
  Population Healthy Nuclei (%): 68%
  Population Hoechst High Intensity Objects (%): 0%
  Population Membrane Permeable-Phenotype (%): 5%
  Population Mitochondria Different-Phenotype (%): 0%
  Population Mitotic Cells (%): 15%
  Population Normal (%): 99%
  Population Pyknosed Nuclei (%): 6%
  Population Tubulin-Different-Phenotype (%): 1%
  Total Cell Count: 312
[6]
  Population Apoptotic (%): 80%
  Population Fragmented Nuclei (%): 18%
  Population Healthy Nuclei (%): 69%
  Population Hoechst High Intensity Objects (%): 1%
  Population Membrane Permeable-Phenotype (%): 10%
  Population Mitochondria Different-Phenotype (%): 4%
  Population Mitotic Cells (%): 20%
  Population Normal (%): 98%
  Population Pyknosed Nuclei (%): 11%
  Population Tubulin-Different-Phenotype (%): 5%
  Total Cell Count: 129
[7]
  Population Apoptotic (%): 89%
  Population Fragmented Nuclei (%): 22%
  Population Healthy Nuclei (%): 66%
  Population Hoechst High Intensity Objects (%): 1%
  Population Membrane Permeable-Phenotype (%): 6%
  Population Mitochondria Different-Phenotype (%): 2%
  Population Mitotic Cells (%): 10%
  Population Normal (%): 98%
  Population Pyknosed Nuclei (%): 10%
  Population Tubulin-Different-Phenotype (%): 2%
  Total Cell Count: 270
[8]
  Population Apoptotic (%): 78%
  Population Fragmented Nuclei (%): 16%
  Population Healthy Nuclei (%): 70%
  Population Mitotic Cells (%): 21%
  Population Pyknosed Nuclei (%): 12%
  Population Tubulin-Different-Phenotype (%): 6%
  Total Cell Count: 152
[9]
  Population Apoptotic (%): 90%
  Population Fragmented Nuclei (%): 18%
  Population Healthy Nuclei (%): 75%
  Population Hoechst High Intensity Objects (%): 1%
  Population Membrane Permeable-Phenotype (%): 4%
  Population Mitochondria Different-Phenotype (%): 2%
  Population Mitotic Cells (%): 9%
  Population Normal (%): 98%
  Population Pyknosed Nuclei (%): 6%
  Population Tubulin-Different-Phenotype (%): 2%
  Total Cell Count: 472
[10]
  Population Apoptotic (%): 91%
  Population Fragmented Nuclei (%): 23%
  Population Healthy Nuclei (%): 62%
  Population Hoechst High Intensity Objects (%): 2%
  Population Membrane Permeable-Phenotype (%): 6%
  Population Mitochondria Different-Phenotype (%): 3%
  Population Mitotic Cells (%): 8%
  Population Normal (%): 97%
  Population Pyknosed Nuclei (%): 13%
  Population Tubulin-Different-Phenotype (%): 4%
  Total Cell Count: 171
[11]
  Population Apoptotic (%): 89%
  Population Fragmented Nuclei (%): 18%
  Population Healthy Nuclei (%): 68%
  Population Hoechst High Intensity Objects (%): 1%
  Population Membrane Permeable-Phenotype (%): 2%
  Population Mitochondria Different-Phenotype (%): 1%
  Population Mitotic Cells (%): 10%
  Population Normal (%): 98%
  Population Pyknosed Nuclei (%): 12%
  Population Tubulin-Different-Phenotype (%): 2%
  Total Cell Count: 392
[12]
  Population Apoptotic (%): 94%
  Population Fragmented Nuclei (%): 17%
  Population Healthy Nuclei (%): 73%
  Population Hoechst High Intensity Objects (%): 2%
  Population Membrane Permeable-Phenotype (%): 4%
  Population Mitochondria Different-Phenotype (%): 4%
  Population Mitotic Cells (%): 5%
  Population Normal (%): 97%
  Population Pyknosed Nuclei (%): 9%
  Population Tubulin-Different-Phenotype (%): 6%
  Total Cell Count: 206
